We go through three compounds from publication PMC6656940 (CPT: Pharmacometrics & Systems Pharmacology, 2019).

The conditions of series [1]: cited from earlier work.
Series [2] deals with T1, CYP2C8 (Homo sapiens, UniProt P10632).
T1 sequence (P10632 1-490): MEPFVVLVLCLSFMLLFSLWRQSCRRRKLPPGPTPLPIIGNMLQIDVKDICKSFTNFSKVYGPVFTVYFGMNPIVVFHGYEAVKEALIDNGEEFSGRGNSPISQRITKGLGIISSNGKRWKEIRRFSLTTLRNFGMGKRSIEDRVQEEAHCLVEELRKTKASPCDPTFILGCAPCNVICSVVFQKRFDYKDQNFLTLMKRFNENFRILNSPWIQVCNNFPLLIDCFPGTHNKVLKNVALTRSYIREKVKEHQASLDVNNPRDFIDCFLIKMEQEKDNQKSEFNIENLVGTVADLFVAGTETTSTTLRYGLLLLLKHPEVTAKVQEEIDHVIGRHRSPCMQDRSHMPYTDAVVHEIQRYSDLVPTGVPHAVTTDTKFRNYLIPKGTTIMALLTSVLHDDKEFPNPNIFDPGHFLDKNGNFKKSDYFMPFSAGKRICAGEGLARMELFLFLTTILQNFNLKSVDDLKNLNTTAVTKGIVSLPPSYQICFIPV
Briefly: In vitro competitive and time-dependent inhibition of CYP2C8. The format is in vitro ADME.

Series [3] in a line: Unbound fraction in plasma. The format is in vitro ADME.
The conditions of series [4]: cited from earlier work. The source holds these as a separate data set.
A short description of series [5]: Physicochemical properties. The note with it: Experimental data.
Series [6] concerns the target CYP2C9 (Homo sapiens, UniProt P11712). Description: In vitro competitive inhibition of CYP2C9. The class given is in vitro ADME.
For series [7], the system named is CYP3A4. Description: Clearance of ACP-5862 in human liver microsomes. The class given is in vitro ADME. Particulars: assigned to CYP3A4.
For series [8], the system named is BTK. Particulars: cited from earlier work.
A short description of series [9]: Blood-to-plasma partition ratio. The class given is in vitro ADME.
Series [10] deals with CYP2C19 (Homo sapiens, UniProt P33261). Description: In vitro competitive inhibition of CYP2C19. The format is in vitro ADME. Particulars: read-out: CYP2C19 Ki; reversible inhibition.
Series [11] concerns the target T2, P-gp (Homo sapiens, UniProt P08183). Description: Efflux in MDCKII-MDR1 cells. The class given is in vitro ADME. Particulars: dog, MDCK-MDR1.
The test system of series [12] is patients with relapsed CLL. The note with it: median follow-up 14.3 months; cited from earlier work.
Series [13] in a line: PBPK model input parameters predicted, optimized or estimated in Simcyp. The arrangement: species or system human.
Series [14] has as its system human hepatocytes. Description: Metabolite profiling of 14C-acalabrutinib in human hepatocytes. The format is in vitro ADME. Particulars: 20 μM 14C-acalabrutinib. The gist of the method:
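14C-labelled test compound at 20 μM was incubated with human hepatocytes from two male donors for qualitative metabolite profiling. Metabolism was apportioned between glutathione and CYP-mediated pathways, and the CYP3A share of CYP metabolite formation was estimated.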

Series [15] relates to CYP2B6. Briefly: In vitro CYP induction, CYP2B6 marker substrate. The format is in vitro ADME. The note with it: any concentration evaluated.
For series [16] the following is noted: clinical DDI study with rifampicin; cited from earlier work.
Series [17] deals with T2, P-gp. Description: In vitro P-gp inhibition. The format is in vitro ADME.
In series [18] the target is CYP3A4 (Homo sapiens, UniProt P08684). Description: biochemical. The format is in vitro ADME.
Series [19] concerns patients with relapsed/refractory mantle cell lymphoma. Particulars: median follow-up 15.2 months; cited from earlier work.
Series [20] can be described thus: Clinical pharmacokinetics of acalabrutinib and ACP-5862. The class given is in vivo, human. Particulars: ACE-HV-001, oral. The gist of the method:
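Healthy subjects in a phase I dose-escalation study (ACE-HV-001) received single oral acalabrutinib doses of 25, 50, 75 or 100 mg (cohorts 3–6). In vivo total clearance was taken from this study's plasma concentration–time data.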

The test system of series [21] is CYP3A4. The format is in vitro ADME. The note with it: any concentration evaluated.
Series [22] relates to CYP1A2. Description: In vitro CYP induction, CYP1A2 marker substrate. The class given is in vitro ADME. Particulars: any concentration evaluated.
The conditions of series [23]: with strong CYP3A inhibitor clarithromycin; cited from earlier work.

Molecules are shown by their SMILES. Read-outs that look alike come from different tables or passages of the source.

Sequence of CYP2C9 (P11712 whole entry): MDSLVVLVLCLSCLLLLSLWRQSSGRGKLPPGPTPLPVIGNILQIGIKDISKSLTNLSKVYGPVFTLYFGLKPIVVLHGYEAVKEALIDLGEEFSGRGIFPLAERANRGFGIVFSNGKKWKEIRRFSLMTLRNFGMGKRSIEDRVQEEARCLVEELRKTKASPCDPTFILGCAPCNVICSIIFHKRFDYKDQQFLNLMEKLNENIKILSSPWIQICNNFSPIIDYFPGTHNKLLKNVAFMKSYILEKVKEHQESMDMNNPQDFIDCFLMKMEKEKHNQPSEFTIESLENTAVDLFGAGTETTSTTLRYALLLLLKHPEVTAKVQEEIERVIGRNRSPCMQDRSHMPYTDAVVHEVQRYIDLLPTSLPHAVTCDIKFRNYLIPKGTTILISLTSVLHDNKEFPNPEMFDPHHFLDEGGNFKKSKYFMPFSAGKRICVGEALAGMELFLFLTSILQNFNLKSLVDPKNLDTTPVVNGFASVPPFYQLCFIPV
T2 sequence (P08183 whole entry): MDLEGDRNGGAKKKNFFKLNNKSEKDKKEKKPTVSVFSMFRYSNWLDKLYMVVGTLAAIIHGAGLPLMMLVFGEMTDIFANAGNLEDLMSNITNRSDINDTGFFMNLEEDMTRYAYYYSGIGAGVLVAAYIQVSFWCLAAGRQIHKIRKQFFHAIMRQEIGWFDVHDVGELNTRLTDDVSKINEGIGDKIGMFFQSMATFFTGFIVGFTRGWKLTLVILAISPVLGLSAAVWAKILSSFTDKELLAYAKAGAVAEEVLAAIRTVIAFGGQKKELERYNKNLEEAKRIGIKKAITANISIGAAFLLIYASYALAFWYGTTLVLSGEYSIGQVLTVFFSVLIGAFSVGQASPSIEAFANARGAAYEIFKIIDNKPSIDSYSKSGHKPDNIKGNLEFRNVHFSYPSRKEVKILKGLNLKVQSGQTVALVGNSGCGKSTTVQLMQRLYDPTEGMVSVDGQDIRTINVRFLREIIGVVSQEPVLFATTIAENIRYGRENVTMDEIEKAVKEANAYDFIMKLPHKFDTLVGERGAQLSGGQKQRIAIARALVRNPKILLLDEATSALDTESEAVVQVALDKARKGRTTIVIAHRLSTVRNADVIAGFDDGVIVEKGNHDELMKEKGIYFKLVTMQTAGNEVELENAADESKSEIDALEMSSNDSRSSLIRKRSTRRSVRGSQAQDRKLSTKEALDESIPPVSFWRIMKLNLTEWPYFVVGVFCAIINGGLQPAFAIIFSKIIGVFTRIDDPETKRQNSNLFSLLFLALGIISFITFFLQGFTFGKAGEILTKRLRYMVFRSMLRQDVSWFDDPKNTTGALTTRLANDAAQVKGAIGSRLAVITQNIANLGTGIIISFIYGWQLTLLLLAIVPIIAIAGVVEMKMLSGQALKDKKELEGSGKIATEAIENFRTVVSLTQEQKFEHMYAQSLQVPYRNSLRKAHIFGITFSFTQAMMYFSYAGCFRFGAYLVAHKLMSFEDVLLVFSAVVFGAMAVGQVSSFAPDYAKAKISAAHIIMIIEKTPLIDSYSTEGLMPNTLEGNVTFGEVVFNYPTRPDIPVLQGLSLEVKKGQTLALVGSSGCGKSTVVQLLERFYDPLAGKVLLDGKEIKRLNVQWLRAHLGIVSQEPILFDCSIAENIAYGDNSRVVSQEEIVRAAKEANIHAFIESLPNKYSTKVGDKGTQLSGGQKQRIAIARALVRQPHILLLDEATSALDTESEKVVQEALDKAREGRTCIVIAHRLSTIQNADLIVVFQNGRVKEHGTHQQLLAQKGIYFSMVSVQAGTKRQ
Sequence of CYP3A4 (Homo sapiens, UniProt P08684) (P08684 whole entry): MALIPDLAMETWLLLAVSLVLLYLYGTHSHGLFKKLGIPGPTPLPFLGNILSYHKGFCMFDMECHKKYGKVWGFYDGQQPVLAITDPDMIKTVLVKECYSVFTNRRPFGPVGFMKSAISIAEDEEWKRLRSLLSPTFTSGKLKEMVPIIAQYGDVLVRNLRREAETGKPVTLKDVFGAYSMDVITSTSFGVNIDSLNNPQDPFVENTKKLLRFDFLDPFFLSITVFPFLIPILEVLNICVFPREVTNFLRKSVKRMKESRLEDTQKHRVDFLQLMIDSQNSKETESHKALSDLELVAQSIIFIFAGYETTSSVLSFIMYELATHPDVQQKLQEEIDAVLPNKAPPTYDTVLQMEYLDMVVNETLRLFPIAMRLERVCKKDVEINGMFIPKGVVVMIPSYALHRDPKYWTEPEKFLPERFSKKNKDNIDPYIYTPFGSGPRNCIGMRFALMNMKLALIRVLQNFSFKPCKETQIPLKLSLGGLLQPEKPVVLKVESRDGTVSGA
Sequence of CYP2C19 (P33261 whole entry): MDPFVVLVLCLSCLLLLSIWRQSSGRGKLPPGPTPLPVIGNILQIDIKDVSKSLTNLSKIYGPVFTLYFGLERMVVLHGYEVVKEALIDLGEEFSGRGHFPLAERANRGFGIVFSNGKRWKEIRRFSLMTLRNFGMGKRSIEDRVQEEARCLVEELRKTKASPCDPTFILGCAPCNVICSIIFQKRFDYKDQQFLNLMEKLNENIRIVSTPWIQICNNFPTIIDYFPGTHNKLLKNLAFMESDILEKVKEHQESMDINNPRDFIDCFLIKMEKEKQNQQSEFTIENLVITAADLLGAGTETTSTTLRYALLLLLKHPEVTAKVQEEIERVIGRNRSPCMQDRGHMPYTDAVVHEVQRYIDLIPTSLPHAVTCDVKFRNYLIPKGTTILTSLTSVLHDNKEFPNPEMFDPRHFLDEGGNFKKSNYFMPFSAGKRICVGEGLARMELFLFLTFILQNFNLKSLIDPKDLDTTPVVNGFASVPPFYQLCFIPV

The half-life is how long it takes for the measured level to halve. For orientation: logP means the decadic logarithm of the partition coefficient of the neutral form, usually between octanol and water. Regarding `CC#CC(=O)NCCCC(=O)c1nc(-c2ccc(C(=O)Nc3ccccn3)cc2)c2c(N)nccn12` [ACP‐5862], the “ACP-5862-related metabolites, share of total dose” value in [1] (human mass balance study) is 10%. Moreover, the Ki in series [2] (read-out: CYP2C8 KI, time-dependent inhibition) is 4 µM. The CYP2C8 kinact in series [2] (time-dependent inhibition) is 0.72 h⁻¹. In addition, the “fu,plasma (unbound fraction in plasma)” value in series [3] (Experimental data) came out at 0.013. The “CLR (renal clearance)” value in [4] (ACP-5862, reported in ACE-HV-009) was 0.3 L/h. In [4] (ACP-5862 after single oral dose of 100 mg acalabrutinib), the half-life is 6.9 h. For the same compound, in series [5], the Compound type result is “Diprotic base”, the logP is on record as 2.72, the “pKa (first value)” value is 3.41 and the “pKa (second value)” value stood at 4.49. In addition, the Ki in [6] (read-out: CYP2C9 Ki, reversible inhibition) turned out to be 3.35 µM. Further, the “Clint in vitro HLM, CYP3A4” value in series [7] came to 23.6 µL/min/mg. In addition, the “potency for BTK inactivation relative to parent acalabrutinib” value in series [8] is reported as ~ 50%. In addition, the “B/P ratio (blood-to-plasma ratio)” value in series [9] (Experimental data) came out at 0.65. Besides, the Ki in series [10] came to 8.5 µM.
The term efflux ratio denotes a quotient of directional permeabilities that is used to spot active efflux. In general, fraction unbound refers to free concentration divided by total concentration. A high value points to weak binding. A word on the microsomal CLint: it is the capacity of the preparation to metabolise the compound, expressed as a volume cleared per time. In general, pKa refers to the negative logarithm of the acid dissociation constant. By kinact is commonly meant the rate constant of inactivation at saturating inhibitor. For the compound `CC#CC(=O)N1CCC[C@H]1c1nc(-c2ccc(C(=O)Nc3ccccn3)cc2)c2c(N)nccn12` [Acalabrutinib], the “unchanged acalabrutinib, share of excreted dose” value in series [1] (human mass-balance study) is on record as 1.2%. In [11], the efflux ratio at 1 μM came out at 42. In addition, the Ki in [2] was 20.6 µM; in [6] it was 11.3 µM; in [18] (CYP3A4 Ki, reversible inhibition), 23.9 µM. In addition, the overall response rate in [12] is on record as 95%. This compound yielded a fraction unbound in series [3] (plasma) of 0.026. Also, the “CYP3A4 CLint” value in [13] (Retrograde model, total CYP3A4 clearance) was 9.63 µL/min/pmol; in series [13] (the rest to other metabolites), 8.14 µL/min/pmol. Further, in series [13] (human, liver microsomes), the microsomal CLint was 290 µL/min/mg. For the same compound, the “CLR (renal clearance)” value in [4] (clinical study ACE-HV-009) is 1.33 L/h. The absolute oral bioavailability in series [4] (healthy subjects) was 25%. Also, the oral half-life result in series [4] (healthy subjects) is on record as “about 1.57 hours”. Also, the “accumulation after multiple doses” value in series [4] (patients) is recorded as “no accumulation”. Also, in [5], the Compound type entry is “Diprotic base”. This compound showed a pKa in series [5] (pKa (first value)) of 3.54. For the same compound, in [14], the “share of CYP3A in the formation of CYP metabolites” value is given as ~ 90%. In addition, the “relative contribution of CYP-mediated metabolic pathway” value in [14] (two male donors) was found to be 79%. The “relative contribution of glutathione metabolic pathway” value in series [14] (two male donors) is listed as 21%. The “induction of metabolism of CYP2B6 marker substrate” value in series [15] is “did not cause significant induction”. The “acalabrutinib AUC with rifampicin, reduced to % of control” value in [16] is ~ 20%. In addition, in [17], the P-gp inhibition result is “not a P‐gp inhibitor”. The kinact in [18] (human) was 0.000308 s⁻¹. Besides, the “investigator-assessed overall response rate” value in series [19] is 81%. In addition, the “in vivo total clearance” value in [20] came out at 169 L/h. Also, the blood plasma ratio in [9] (blood) was determined as 0.787. Also, the “induction of metabolism of CYP3A4 marker substrate” value in series [21] is reported as “did not cause significant induction”. Further, the “induction of metabolism of CYP1A2 marker substrate” value in series [22] is given as “did not cause significant induction”.
Regarding `CCN1CCN(Cc2ccc(Nc3ncc(F)c(-c4cc(F)c5nc(C)n(C(C)C)c5c4)n3)nc2)CC1` [abemaciclib], the increase in exposure in series [23] is on record as 3.4 fold.
